The source made the active and inactive calls. The rule behind the calls is not given here.
How the values were obtained:
[1] = biological target: cAMP and cAMP-inhibited cGMP 3',5'-cyclic phosphodiesterase 10A (Homo sapiens, UniProt Q9Y233); assay: Inhibition of human recombinant PDE10A assessed as inhibition of [3H]cAMP hydrolysis by scintillation proximity assay
Method in brief: (§1)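 Scintillation proximity assay on recombinant human PDEs 1–11, with [³H]cAMP as substrate and hydrolysis of cAMP to AMP as read-out. Ki values are means of two experiments.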

[2] = biological target: T1, High affinity 3',5'-cyclic-AMP phosphodiesterase 7A (Homo sapiens, UniProt Q13946); assay: Inhibition of human recombinant PDE7A1 assessed as inhibition of [3H]cAMP hydrolysis by scintillation proximity assay; method in brief: as §1
[3] = biological target: T2, cGMP-inhibited 3',5'-cyclic phosphodiesterase 3A (Homo sapiens, UniProt Q14432); assay: Inhibition of human recombinant PDE3A assessed as inhibition of [3H]cAMP hydrolysis by scintillation proximity assay; method in brief: as §1
[4] = Clearance in monkey hepatocytes assessed per 10^6 cells; format: ADME, cell-based, Macaca mulatta, Hepatocyte; details: rhesus monkey, read-out: CLH
[5] = Clearance in human hepatocytes assessed per 10^6 cells; format: ADME, cell-based, Hepatocyte; details: read-out: CLH
[6] = Clearance in rat hepatocytes assessed per 10^6 cells; format: ADME, cell-based, Hepatocyte; details: read-out: CLH
hERG (KCNH2) = hERG (KCNH2) (Homo sapiens, UniProt Q12809); assay: Inhibition of human ERG at 10 uM
Method in brief: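 hERG inhibition was measured on the IonWorks platform at 10 µM.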

Phosphodiesterase 4 = Phosphodiesterase 4 (Homo sapiens, UniProt P27815+Q08499+Q07343+Q08493); assay: Inhibition of human recombinant PDE4 assessed as inhibition of [3H]cAMP hydrolysis by scintillation proximity assay; format: protein assay; method in brief: as §1
Phosphodiesterase 6 = assay: Inhibition of human recombinant PDE6 assessed as inhibition of [3H]cAMP hydrolysis by scintillation proximity assay; format: protein assay; method in brief: as §1
[7] = Solubility of the compound in 2% DMSO at pH 7.4; format: physicochemical
[8] = Dissociation constant, pKa of the compound; format: physicochemical
[9] = biological target: cGMP-specific 3',5'-cyclic phosphodiesterase (Homo sapiens, UniProt O76074); assay: Inhibition of human recombinant PDE5 assessed as inhibition of [3H]cAMP hydrolysis by scintillation proximity assay; method in brief: as §1
[10] = biological target: cGMP-dependent 3',5'-cyclic phosphodiesterase (Homo sapiens, UniProt O00408); assay: Inhibition of human recombinant PDE2 assessed as inhibition of [3H]cAMP hydrolysis by scintillation proximity assay; method in brief: as §1
[11] = Toxicity in Cebus monkey assessed as extrapyramidal symptoms at 3 to 6 mg/kg, po; format: organism-based; set-up: dose 3-6 mg/kg, route oral; details: in vivo
[12] = Efflux ratio in human Caco2 cells; format: ADME, cell-based; details: Caco-2
[13] = Toxicity in Cebus monkey assessed as akathisia at 3 to 6 mg/kg, po; format: organism-based; set-up: dose 3-6 mg/kg, route oral; details: in vivo
[14] = biological target: High affinity cGMP-specific 3',5'-cyclic phosphodiesterase 9A (Homo sapiens, UniProt O76083); assay: Inhibition of human recombinant PDE9 assessed as inhibition of [3H]cAMP hydrolysis by scintillation proximity assay; method in brief: as §1
Phosphodiesterase 8 = Phosphodiesterase 8 (Homo sapiens, UniProt O95263+O60658); assay: Inhibition of human recombinant PDE8 assessed as inhibition of [3H]cAMP hydrolysis by scintillation proximity assay; format: protein assay; method in brief: as §1
Phosphodiesterase 1 = Phosphodiesterase 1 (Homo sapiens, UniProt P54750+Q01064+Q14123); assay: Inhibition of human recombinant PDE1 assessed as inhibition of [3H]cAMP hydrolysis by scintillation proximity assay; format: protein assay; method in brief: as §1
[15] = biological target: Dual 3',5'-cyclic-AMP and -GMP phosphodiesterase 11A (Homo sapiens, UniProt Q9HCR9); assay: Inhibition of human recombinant PDE11 assessed as inhibition of [3H]cAMP hydrolysis by scintillation proximity assay; method in brief: as §1
[16] = biological target: T1, High affinity 3',5'-cyclic-AMP phosphodiesterase 7A; assay: Inhibition of human recombinant PDE7A1 assessed as inhibition of [3H]cAMP hydrolysis at 3 uM by scintillation proximity assay
Method in brief: (§2)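 Recombinant human PDE3A or PDE7A1 was tested at a single 3 µM level in the scintillation proximity assay, with [³H]cAMP as substrate and cAMP-to-AMP hydrolysis as read-out. Results are expressed as % inhibition.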

Rattus norvegicus [17] = assay: Antipsychotic activity in CD rat assessed as inhibition of MK801-induced hyperactivity at 3 mg/kg, po; format: functional, organism-based; set-up: dose 3 mg/kg
Method in brief: (§3)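 Male CD rats were habituated to locomotor activity chambers 24 h before testing. On test day, MK-801 (0.3 mg/kg, sc) was co-administered with the PDE10 inhibitor (po) and the rats were placed in the apparatus. Inhibition is the activity of the inhibitor+MK-801 group as a percent of the vehicle+MK-801 group.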

[18] = biological target: T2, cGMP-inhibited 3',5'-cyclic phosphodiesterase 3A; assay: Inhibition of human recombinant PDE3A assessed as inhibition of [3H]cAMP hydrolysis at 3 uM by scintillation proximity assay; method in brief: as §2
[19] = Drug uptake in CD rat brain at 30 mg/kg, po after 1 hr; format: ADME, organism-based; set-up: dose 30 mg/kg, route oral
Rattus norvegicus [20] = assay: Antipsychotic activity in CD rat assessed as inhibition of MK801-induced hyperactivity at 30 mg/kg, po; format: functional, organism-based; set-up: dose 30 mg/kg; method in brief: as §3

Dual 3',5'-cyclic-AMP and -GMP phosphodiesterase 11A, sequence (Q9HCR9 whole entry): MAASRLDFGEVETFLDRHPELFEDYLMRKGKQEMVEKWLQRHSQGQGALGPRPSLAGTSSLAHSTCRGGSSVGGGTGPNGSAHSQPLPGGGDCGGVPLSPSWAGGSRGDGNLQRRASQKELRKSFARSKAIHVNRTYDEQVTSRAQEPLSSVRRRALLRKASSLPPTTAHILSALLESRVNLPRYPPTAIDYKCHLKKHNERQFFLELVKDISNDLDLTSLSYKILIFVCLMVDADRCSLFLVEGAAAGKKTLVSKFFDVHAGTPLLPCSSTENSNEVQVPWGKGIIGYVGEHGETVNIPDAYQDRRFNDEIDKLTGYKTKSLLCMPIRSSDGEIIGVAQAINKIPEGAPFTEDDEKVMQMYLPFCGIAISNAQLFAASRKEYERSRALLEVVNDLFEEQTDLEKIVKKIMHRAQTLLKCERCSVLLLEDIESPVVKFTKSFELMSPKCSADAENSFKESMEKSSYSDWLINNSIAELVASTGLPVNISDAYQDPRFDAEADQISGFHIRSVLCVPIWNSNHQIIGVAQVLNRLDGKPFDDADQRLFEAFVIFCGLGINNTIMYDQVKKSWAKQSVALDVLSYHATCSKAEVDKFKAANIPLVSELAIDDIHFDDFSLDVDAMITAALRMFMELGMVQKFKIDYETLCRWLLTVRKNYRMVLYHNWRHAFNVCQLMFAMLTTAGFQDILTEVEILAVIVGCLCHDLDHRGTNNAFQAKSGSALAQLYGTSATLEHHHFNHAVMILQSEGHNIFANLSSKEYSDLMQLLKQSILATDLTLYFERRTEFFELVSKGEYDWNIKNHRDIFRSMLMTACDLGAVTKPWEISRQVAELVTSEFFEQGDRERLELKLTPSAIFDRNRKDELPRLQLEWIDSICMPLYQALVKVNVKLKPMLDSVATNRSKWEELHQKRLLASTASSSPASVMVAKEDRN
T2 sequence (Q14432 whole entry): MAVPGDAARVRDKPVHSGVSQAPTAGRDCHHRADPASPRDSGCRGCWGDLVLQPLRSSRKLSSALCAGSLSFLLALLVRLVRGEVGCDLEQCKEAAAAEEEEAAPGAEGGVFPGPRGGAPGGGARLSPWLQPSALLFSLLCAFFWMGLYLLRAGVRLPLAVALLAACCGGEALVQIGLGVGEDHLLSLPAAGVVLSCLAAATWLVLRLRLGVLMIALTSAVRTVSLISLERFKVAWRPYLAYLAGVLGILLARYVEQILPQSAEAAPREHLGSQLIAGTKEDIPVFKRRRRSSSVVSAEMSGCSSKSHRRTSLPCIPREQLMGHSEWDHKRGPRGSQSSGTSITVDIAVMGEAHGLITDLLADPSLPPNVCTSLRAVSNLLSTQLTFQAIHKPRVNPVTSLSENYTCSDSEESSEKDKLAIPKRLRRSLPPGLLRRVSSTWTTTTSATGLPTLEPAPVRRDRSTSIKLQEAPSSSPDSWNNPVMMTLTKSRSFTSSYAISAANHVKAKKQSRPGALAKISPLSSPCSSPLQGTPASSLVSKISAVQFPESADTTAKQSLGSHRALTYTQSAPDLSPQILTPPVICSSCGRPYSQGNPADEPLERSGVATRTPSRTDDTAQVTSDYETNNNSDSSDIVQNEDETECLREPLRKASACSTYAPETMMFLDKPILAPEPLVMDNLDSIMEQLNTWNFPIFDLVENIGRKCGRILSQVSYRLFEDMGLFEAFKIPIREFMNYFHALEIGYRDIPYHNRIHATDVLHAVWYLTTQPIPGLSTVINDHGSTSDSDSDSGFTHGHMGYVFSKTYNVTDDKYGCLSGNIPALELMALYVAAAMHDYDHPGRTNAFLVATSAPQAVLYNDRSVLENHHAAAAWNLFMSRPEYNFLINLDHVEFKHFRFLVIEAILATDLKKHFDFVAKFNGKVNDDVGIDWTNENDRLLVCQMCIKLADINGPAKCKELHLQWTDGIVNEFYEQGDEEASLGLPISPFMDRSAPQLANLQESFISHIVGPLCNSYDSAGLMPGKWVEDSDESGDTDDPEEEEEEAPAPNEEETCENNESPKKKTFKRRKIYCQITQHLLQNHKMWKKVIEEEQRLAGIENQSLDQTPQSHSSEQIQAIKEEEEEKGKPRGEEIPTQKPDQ
High affinity cGMP-specific 3',5'-cyclic phosphodiesterase 9A, sequence (O76083 whole entry): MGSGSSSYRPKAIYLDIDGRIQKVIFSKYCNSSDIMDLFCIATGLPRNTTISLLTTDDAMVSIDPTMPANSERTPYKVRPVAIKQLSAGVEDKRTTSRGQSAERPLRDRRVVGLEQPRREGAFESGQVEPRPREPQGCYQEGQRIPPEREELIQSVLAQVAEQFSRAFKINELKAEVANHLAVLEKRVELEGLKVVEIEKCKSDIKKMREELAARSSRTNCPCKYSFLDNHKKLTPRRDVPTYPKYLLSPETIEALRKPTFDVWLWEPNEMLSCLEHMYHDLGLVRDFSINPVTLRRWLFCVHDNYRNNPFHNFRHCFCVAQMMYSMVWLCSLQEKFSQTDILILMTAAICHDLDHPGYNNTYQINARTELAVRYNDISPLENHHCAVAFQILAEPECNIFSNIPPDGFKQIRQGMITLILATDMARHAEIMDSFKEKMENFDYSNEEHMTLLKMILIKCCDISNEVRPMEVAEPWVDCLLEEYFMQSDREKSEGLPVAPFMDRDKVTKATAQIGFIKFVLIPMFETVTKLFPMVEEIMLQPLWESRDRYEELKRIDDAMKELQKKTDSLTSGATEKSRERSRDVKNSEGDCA
cAMP and cAMP-inhibited cGMP 3',5'-cyclic phosphodiesterase 10A, sequence (Q9Y233 whole entry): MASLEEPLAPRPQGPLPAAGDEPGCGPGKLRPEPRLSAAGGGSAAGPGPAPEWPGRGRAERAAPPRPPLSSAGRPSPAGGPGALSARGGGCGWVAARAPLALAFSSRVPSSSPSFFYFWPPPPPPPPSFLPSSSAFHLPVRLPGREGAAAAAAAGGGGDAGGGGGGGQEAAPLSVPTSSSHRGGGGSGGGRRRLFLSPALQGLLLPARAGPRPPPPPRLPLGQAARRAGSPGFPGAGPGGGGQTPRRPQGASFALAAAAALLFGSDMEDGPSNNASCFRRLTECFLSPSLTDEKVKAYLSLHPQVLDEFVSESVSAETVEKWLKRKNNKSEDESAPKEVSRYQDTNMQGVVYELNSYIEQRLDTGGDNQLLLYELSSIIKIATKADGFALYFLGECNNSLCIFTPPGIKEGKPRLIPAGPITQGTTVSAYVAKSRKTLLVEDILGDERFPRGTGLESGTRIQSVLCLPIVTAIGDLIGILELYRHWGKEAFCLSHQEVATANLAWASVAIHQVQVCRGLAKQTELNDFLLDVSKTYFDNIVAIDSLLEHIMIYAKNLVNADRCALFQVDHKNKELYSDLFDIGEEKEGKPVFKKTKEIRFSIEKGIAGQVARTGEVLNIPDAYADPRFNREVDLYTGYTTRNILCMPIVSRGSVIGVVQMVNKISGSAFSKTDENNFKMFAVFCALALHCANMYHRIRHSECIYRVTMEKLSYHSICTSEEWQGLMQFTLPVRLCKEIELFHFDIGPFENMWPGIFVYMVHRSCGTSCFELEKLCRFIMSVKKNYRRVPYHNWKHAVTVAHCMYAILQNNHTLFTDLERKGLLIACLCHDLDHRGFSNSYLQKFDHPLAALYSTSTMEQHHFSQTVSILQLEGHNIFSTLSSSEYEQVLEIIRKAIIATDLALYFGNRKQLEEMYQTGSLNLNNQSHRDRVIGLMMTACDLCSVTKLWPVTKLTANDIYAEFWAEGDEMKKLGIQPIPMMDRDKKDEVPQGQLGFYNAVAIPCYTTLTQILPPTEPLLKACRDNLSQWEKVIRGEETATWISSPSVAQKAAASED
hERG (KCNH2), sequence (Q12809 whole entry): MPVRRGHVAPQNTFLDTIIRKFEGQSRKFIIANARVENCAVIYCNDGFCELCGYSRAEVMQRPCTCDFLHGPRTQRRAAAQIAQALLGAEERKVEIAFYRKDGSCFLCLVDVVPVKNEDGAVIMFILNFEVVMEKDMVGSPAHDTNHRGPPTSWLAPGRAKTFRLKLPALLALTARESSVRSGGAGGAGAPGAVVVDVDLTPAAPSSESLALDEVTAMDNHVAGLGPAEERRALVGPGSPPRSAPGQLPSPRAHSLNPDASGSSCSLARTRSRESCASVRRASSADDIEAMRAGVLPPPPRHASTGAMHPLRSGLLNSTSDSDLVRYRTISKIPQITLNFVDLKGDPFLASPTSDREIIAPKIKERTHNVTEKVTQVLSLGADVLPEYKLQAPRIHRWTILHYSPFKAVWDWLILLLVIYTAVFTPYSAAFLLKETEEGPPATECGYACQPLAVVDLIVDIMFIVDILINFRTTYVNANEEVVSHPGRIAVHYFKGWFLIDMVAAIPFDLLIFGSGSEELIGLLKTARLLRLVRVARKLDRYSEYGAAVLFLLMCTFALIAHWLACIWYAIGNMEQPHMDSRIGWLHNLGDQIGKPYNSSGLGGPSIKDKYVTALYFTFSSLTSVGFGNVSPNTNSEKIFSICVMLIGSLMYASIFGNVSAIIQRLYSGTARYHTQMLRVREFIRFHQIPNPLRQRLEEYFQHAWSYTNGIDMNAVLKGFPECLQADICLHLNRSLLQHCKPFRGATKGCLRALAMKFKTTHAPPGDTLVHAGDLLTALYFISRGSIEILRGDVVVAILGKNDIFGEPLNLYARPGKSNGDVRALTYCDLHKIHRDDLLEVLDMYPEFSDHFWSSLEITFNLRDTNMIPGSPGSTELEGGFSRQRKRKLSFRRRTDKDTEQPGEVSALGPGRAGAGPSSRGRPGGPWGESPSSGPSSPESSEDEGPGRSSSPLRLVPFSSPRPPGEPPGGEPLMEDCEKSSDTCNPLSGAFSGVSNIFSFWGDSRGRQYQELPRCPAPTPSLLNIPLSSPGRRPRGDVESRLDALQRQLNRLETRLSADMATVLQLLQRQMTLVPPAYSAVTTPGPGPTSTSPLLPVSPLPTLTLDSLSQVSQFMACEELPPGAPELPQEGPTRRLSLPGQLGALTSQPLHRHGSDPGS

| Ki [1] [nM] | Ki [2] [nM] | Ki [3] [nM] | hepatocyte CLint [4] [µL/min/1e6 cells] | hepatocyte CLint [5] [µL/min/1e6 cells] | hepatocyte CLint [6] [µL/min/1e6 cells] | SMILES | other results |
| --- | --- | --- | --- | --- | --- | --- | --- |
| 26 | 4600 | 540 | – | – | – | COc1cc2c(cc1OC)-c1c(-c3cnc(CO)s3)ncn1CC2 | – |
| 8 | 3760 | 277 | 66 | > 14 | 61 | CCOc1cccc(-c2ncn3c2-c2cc(OC)c(OC)cc2CC3)c1 | – |
| 264 | – | – | – | – | – | COc1cc2c(cc1OC)-c1c(-c3cncn3C)ncn1CC2 | – |
| 29 | – | 449 | 38.7 | 1.7 | 11.8 | COc1cc2c(cc1OC)-c1c(-c3cccnc3)ncn1CC2 | inhibition at 10 µM (hERG (KCNH2)): 24%; Ki (Phosphodiesterase 4): > 4274 nM; Ki (Phosphodiesterase 6): > 4274 nM; solubility [7]: > 200 µM; pKa [8]: 3.5; Ki [9]: > 4270 nM; Ki [10]: > 4270 nM; Activity [11]: Non-toxic; efflux ratio [12]: 1.4; Activity [13]: Non-toxic; Ki [14]: > 4270 nM; Ki (Phosphodiesterase 8): > 4274 nM; Ki (Phosphodiesterase 1): > 4274 nM; Ki [15]: > 4270 nM; inhibition [16]: 45%; Activity (Rattus norvegicus [17]): Active |
| 12 | – | – | – | – | – | COc1cc2c(cc1OC)-c1c(-c3cccnc3)ncn1C(C)C2 (stereo unspecified) | inhibition [18]: 97% |
| 8.7 | 243 | 149 | 59 | 66 | 49 | COc1cc2c(cc1OC)-c1c(-c3cnc(C(=O)N(C)C(C)(C)C)s3)ncn1CC2 | inhibition at 10 µM (hERG (KCNH2)): 40%; Ki (Phosphodiesterase 4): > 2000 nM; Ki (Phosphodiesterase 6): > 2000 nM; solubility [7]: > 200 µM; pKa [8]: 4; Ki [9]: > 2000 nM; Ki [10]: > 2000 nM; Ki [14]: > 2000 nM; Ki (Phosphodiesterase 8): > 2000 nM; Ki (Phosphodiesterase 1): > 2000 nM; Ki [15]: > 2000 nM |
| 508 | – | – | – | – | – | COc1cc2c(cc1OC)-c1c(-c3cocn3)ncn1CC2 | – |
| – | 3700 | 555 | – | – | – | COc1cc2c(cc1OC)-c1c(-c3cncs3)ncn1CC2 | inhibition at 10 µM (hERG (KCNH2)): 26%; Ki (Phosphodiesterase 4): > 2000 nM; Ki (Phosphodiesterase 6): > 2000 nM; solubility [7]: > 200 µM; pKa [8]: 4.3; Ki [9]: > 2000 nM; concentration at 1 h [19]: 350 ng/g; Ki [10]: > 2000 nM; Ki [14]: > 2000 nM; Activity (Rattus norvegicus [20]): Active; Ki (Phosphodiesterase 8): > 2000 nM; Ki (Phosphodiesterase 1): > 2000 nM; Ki [15]: > 2000 nM |
| 31 | 11100 | 1740 | 67 | 25 | – | COc1cc2c(cc1OC)-c1c(-c3cnco3)ncn1CC2 | – |
| 25 | 5980 | 727 | 26.6 | 0.4 | 3.6 | COc1cc2c(cc1OC)-c1c(-c3cccnc3)nc(C)n1CC2 | inhibition at 10 µM (hERG (KCNH2)): 29%; Ki (Phosphodiesterase 4): > 7950 nM; Ki (Phosphodiesterase 6): > 7950 nM; solubility [7]: > 200 µM; pKa [8]: 4; Ki [9]: > 7950 nM; Ki [10]: > 7950 nM; Ki [14]: > 7950 nM; Ki (Phosphodiesterase 8): > 7950 nM; Ki (Phosphodiesterase 1): > 7950 nM; Ki [15]: > 7950 nM |
| 6.4 | 7500 | 1470 | 66 | > 14 | 61 | COc1cc2c(cc1OC)-c1c(-c3cccc(N4CCOCC4)c3)ncn1CC2 | – |
| 101 | – | – | – | – | – | COc1cc2c(cc1OC)-c1c(-c3ccncc3)ncn1CC2 | – |
| 186 | – | – | – | – | – | COc1cc2c(cc1OC)-c1c(-c3cnc(C)s3)ncn1CC2 | – |
| 40 | 507 | > 100000 | – | – | – | COc1cc2c(cc1OC)-c1c(-c3cnc(C(=O)NCc4ccccc4)s3)ncn1CC2 | – |
| 199 | – | – | – | – | – | COc1cc2c(cc1OC)-c1c(C3CCCCC3)ncn1CC2 | – |
| 3.8 | 3770 | 224 | – | – | – | COc1cc2c(cc1OC)-c1c(-c3cnc(CN4CCCOCC4)s3)ncn1CC2 | – |
| 212 | – | – | – | – | – | COc1cc2c(cc1OC)-c1c(-c3ccccc3OC)ncn1CC2 | – |

| Ki [1] [nM] | Ki [2] [nM] | Ki [3] [nM] | hepatocyte CLint [4] [µL/min/1e6 cells] | hepatocyte CLint [5] [µL/min/1e6 cells] | hepatocyte CLint [6] [µL/min/1e6 cells] | SMILES | other results |
| --- | --- | --- | --- | --- | --- | --- | --- |
| 121 | – | – | – | – | – | COc1cc2c(cc1OC)-c1c(-c3ccccc3)ncn1CC2 | – |
| 4.3 | 550 | 828 | 22.7 | 1.4 | 5.7 | COc1cc2c(cc1OC)-c1c(-c3cnc(C(=O)NC4CCOCC4)s3)ncn1CC2 | – |
| 861 | – | – | – | – | – | COc1cc2c(cc1OC)-c1c(-c3cscn3)ncn1CC2 | – |
| 20 | 6120 | 968 | 65.5 | 7.5 | 9.2 | COc1cc2c(cc1OC)-c1c(-c3cncs3)nc(C)n1CC2 | inhibition at 10 µM (hERG (KCNH2)): 10%; Ki (Phosphodiesterase 4): > 7100 nM; Ki (Phosphodiesterase 6): > 7100 nM; solubility [7]: > 150 µM; pKa [8]: 5; Ki [9]: > 7100 nM; Ki [10]: > 7100 nM; Ki [14]: > 7100 nM; Ki (Phosphodiesterase 8): > 7100 nM; Ki (Phosphodiesterase 1): > 7100 nM; Ki [15]: > 7100 nM |
| 30 | 5540 | 136 | 66 | > 14 | 61 | COc1cccc(-c2ncn3c2-c2cc(OC)c(OC)cc2CC3)c1 | – |
| 628 | – | – | – | – | – | COc1cc2c(cc1OC)-c1c(-c3ccccc3Cl)ncn1CC2 | – |
| 240 | – | – | – | – | – | COc1cc2c(cc1OC)-c1c(-c3ccccn3)ncn1CC2 | – |
| 114 | – | – | – | – | – | COc1ccc(-c2ncn3c2-c2cc(OC)c(OC)cc2CC3)cc1 | – |
| 1.5 | 269 | 24 | – | – | – | COc1cc2c(cc1OC)-c1c(-c3cnc(C(=O)N4CCCOCC4)s3)ncn1CC2 | – |
| 10 | 613 | 99 | – | – | – | COc1cc2c(cc1OC)-c1c(-c3cnc(C(=O)N4CCOCC4)s3)ncn1CC2 | – |
| 26 | 2470 | 177 | – | – | – | COc1cc2c(cc1OC)-c1c(-c3cnc(N4CCOCC4)s3)ncn1CC2 | – |
| 32 | 10100 | 1280 | 66 | > 14 | 61 | COc1cc2c(cc1OC)-c1c(-c3cccc(Br)c3)ncn1CC2 | – |
| 6.6 | 4600 | 148 | – | – | – | COc1cc2c(cc1OC)-c1c(-c3cnc(CN4CCOCC4)s3)ncn1CC2 | – |
| 40 | – | – | – | – | – | COc1cc2c(cc1OC)-c1c(-c3cncnc3)ncn1CC2 | inhibition [18]: 14%; inhibition [16]: 13% |
| 33 | 6930 | 954 | 66 | > 14 | 61 | COc1cc2c(cc1OC)-c1c(-c3cccc(Cl)c3)ncn1CC2 | – |
| 183 | – | – | – | – | – | COc1cc2c(cc1OC)-c1c(-c3ccc(Cl)cc3)ncn1CC2 | – |
